In PubChem BioAssay:
Activity calls are given as the source filed them.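 The calls were made as follows, unless noted: active = viability at or below 30% in both replicate assays; inconclusive = viability at or below 30% in just one of the two assays; inactive = the rest.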

Columns and labels:
[1] = reducers of endogenous Her2 protein level, primary screen, SKBR3 breast tumor cells, AlphaScreen, ATP viability (AID 461;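 active = Her2 level under about 52% in both replicate screens, with viability over 70% of control, limit read from the data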;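 as to Her2 level: lower value means less Her2 protein in the cells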;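 as to viability: percent of carrier control wells set as 100% viability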); conditions: 18-24 h, measured here: SKBR3 viability, ATP luminescence, at 10 µM
[2] = biological target: Receptor tyrosine-protein kinase erbB-2 (Homo sapiens) (UniProt P04626); experiment: as above; conditions: 18-24 h, at 10 µM, stronger effect = lower value
Chain of Receptor tyrosine-protein kinase erbB-2 (Homo sapiens) (P04626 whole entry, looked up): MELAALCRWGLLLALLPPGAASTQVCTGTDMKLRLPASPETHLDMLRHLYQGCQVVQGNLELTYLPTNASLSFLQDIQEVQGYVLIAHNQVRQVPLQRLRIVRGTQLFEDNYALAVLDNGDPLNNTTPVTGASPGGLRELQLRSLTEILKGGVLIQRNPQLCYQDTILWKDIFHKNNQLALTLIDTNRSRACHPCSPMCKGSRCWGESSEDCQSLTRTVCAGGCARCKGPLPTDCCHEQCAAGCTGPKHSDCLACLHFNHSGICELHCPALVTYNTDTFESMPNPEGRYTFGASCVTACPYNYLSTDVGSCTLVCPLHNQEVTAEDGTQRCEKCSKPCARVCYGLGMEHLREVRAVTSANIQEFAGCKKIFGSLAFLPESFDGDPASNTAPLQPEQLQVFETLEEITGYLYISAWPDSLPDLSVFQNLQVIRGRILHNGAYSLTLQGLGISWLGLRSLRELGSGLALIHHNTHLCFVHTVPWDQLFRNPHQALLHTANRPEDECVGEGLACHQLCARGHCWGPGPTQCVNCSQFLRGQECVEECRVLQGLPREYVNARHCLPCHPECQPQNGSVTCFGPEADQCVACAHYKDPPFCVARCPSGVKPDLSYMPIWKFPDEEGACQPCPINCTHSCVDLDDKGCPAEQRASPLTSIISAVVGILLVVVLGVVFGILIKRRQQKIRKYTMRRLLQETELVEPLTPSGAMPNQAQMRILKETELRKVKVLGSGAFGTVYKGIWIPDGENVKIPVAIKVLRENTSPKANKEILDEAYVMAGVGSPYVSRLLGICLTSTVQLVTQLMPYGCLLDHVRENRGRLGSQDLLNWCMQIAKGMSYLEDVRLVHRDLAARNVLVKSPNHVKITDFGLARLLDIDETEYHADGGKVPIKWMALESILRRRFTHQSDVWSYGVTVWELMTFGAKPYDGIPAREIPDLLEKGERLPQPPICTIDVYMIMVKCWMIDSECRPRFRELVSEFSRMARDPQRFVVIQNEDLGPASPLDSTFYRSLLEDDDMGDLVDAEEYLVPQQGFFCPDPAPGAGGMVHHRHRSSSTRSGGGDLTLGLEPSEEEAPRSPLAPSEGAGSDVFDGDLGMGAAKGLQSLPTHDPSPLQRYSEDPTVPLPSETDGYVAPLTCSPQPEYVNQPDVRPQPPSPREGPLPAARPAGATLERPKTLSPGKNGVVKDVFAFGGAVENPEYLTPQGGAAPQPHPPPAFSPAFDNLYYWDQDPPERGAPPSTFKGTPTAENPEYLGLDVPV

[3] = SK-BR-3 cell growth inhibitors, pilot screen, 24 h, human (AID 572;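 active = viability at or below 10% of carrier control in both of two separate runs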;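 also: compound exposure lasted between 18 and 24 h rather than exactly 24 h; 100% = carrier-treated control wells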); conditions: SK-BR-3 viability, CellTiter-Glo luminescence, at 10 µM, stronger effect = lower value
[4] = HUVEC growth inhibition – cell-based, human, primary screen (AID 575); conditions: HUVEC proliferation, CellTiter-Glo luminescence, 72 h; at 10 µM; stronger effect = lower value;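 also: 100% = median of untreated cell wells with 0.1% DMSO on each plate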
Procedure, shortened: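 Timing: 72 h treatment at 37 °C; material: HUVEC primary cells; technique: CellTiter-Glo luminescence measuring cellular ATP; controls: vehicle and MePR control wells; measure: percent of median DMSO-control luminescence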

[5] = growth inhibitors of H69AR lung tumor, primary screen, human, duplicate replicates (AID 580;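 active = viability at or under a set limit in both replicates, limit being median viability minus 3 SD, cut at about 48% in these data, passing the limit was not always enough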;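 also: 100% = mean luminescence of untreated wells and 0% = no signal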); conditions: H69AR lung tumor cells viability, ATP luminescence, 72 h; at 10 µM; stronger effect = lower value
[6] = reversal of MRP1-mediated doxorubicin resistance, pilot screen, H69AR cells, doxorubicin co-treatment (AID 601;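 active = viability loss from added drug above about 55%, and viability with drug at most 40%, in both replicates, limit read from the data, passing the limit was not always enough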); conditions: CellTiter-Glo, 72 h, at 10 µM; for differential viability (reversal): stronger effect = higher value
[7] = 384-well plate pilot, post-Golgi transport modulator project, inhibition of yeast transport mutant growth (AID 636; in the data active = inhibition above about 31%); conditions: absorbance 615 nm, about 18 h, stronger effect = higher value
[8] = growth suppression of yeast trafficking mutant, preliminary HTS, modulators of trafficking downstream of Golgi apparatus project, 1536-format plate, OD 615 nm (AID 637; in the data active = inhibition above about 30%); conditions: yeast transport mutant growth, absorbance 615 nm, 18 h; stronger effect = higher value
[9] = H69AR cells + 2 uM doxorubicin, measured here: viability with 2 uM doxorubicin, stronger effect = lower value
[10] = H69AR cells, compound alone cytotoxicity

SMILES	viability [1]	Her2 level [2]	viability [3]	viability [4]	viability [5]	differential viability (reversal) ([6]; H69AR cells + 2 uM doxorubicin)	viability [6, 9]	viability [6, 10]	inhibition [7]	inhibition [8]
[N-]=[N+]=CC(=O)CC(c1ccccc1)N1C(=O)c2ccccc2C1=O (stereo not given)	93.5%	106% (inactive)	93.5% (inactive)	97.8% (inactive)	103% (inactive)	5.81% (inactive)	97%	103%	-0.91% (inactive)	-4.29% (inactive)
Cn1c(=O)c2c(nc(NCc3ccc4c(c3)OCO4)n2Cc2ccccc2F)n(C)c1=O	82%	60% (inactive)	82% (inactive)	105% (inactive)	76% (inactive)	-8.01% (inactive)	84%	76%	-3.65% (inactive)	7.3% (inactive)
O=C(C1CCCO1)N1CCN(Cc2nc3ccccc3c(=O)[nH]2)CC1 (stereo not given)	91.5%	92% (inactive)	91.5% (inactive)	96.3% (inactive)	94.9% (inactive)	-10% (inactive)	105%	94.9%	-7.16% (inactive)	0.16% (inactive)
COCCn1nnnc1C(C(C)C)N1CCN(C(=O)c2ccco2)CC1 (stereo not given)	92.5%	112% (inactive)	92.5% (inactive)	99.2% (inactive)	96.7% (inactive)	-1.47% (inactive)	98.2%	96.7%	3.77% (inactive)	15.6% (inactive)
COc1ccc(C(=O)N2CCSC2=S)cc1OC	97.5%	96% (inactive)	97.5% (inactive)	89.4% (inactive)	82.1% (inactive)	-11.5% (inactive)	93.6%	82.1%	-2.21% (inactive)	-1.67% (inactive)
COc1ccc(OC)c(NC(=O)CCN2CCC(C)CC2)c1	112%	120% (inactive)	112% (inactive)	78.3% (inactive)	92.4% (inactive)	-0.63% (inactive)	93.1%	92.4%	4.86% (inactive)	22.4% (inactive)
CCOC(OCC)P(=O)(C(C)C)C(C)C	87%	87% (inactive)	87% (inactive)	103% (inactive)	91.8% (inactive)	3.12% (inactive)	88.6%	91.8%	-1.17% (inactive)	-5.08% (inactive)
Cc1ccc(Cn2c(SCC(C)C)nc3c2c(=O)n(C)c(=O)n3C)cc1	84.5%	75.5% (inactive)	84.5% (inactive)	62.2% (inactive)	77.5% (inactive)	-12.6% (inactive)	90.1%	77.5%	-1.84% (inactive)	9.34% (inactive)
COc1ccccc1NC(=O)CSC1CC(=O)N(c2ccc3c(c2)OCO3)C1=O (stereo not given)	98%	82.5% (inactive)	98% (inactive)	96.5% (inactive)	99.4% (inactive)	0.975% (inactive)	98.4%	99.4%	-4.53% (inactive)	0.16% (inactive)
Cc1cccc(N(CC(N)=O)S(C)(=O)=O)c1C	102%	100% (inactive)	102% (inactive)	107% (inactive)	92% (inactive)	4.79% (inactive)	87.2%	92%	-2.76% (inactive)	0.82% (inactive)
COC(=O)c1onc(C(=O)c2ccccc2)c1C(=O)OC	104%	89.5% (inactive)	104% (inactive)	98.8% (inactive)	97.1% (inactive)	12.7% (inactive)	84.4%	97.1%	-4.34% (inactive)	3.71% (inactive)
COc1ccc(S(=O)(=O)NCCC(=O)NC2CCCCCCC2)cc1	108%	85.5% (inactive)	108% (inactive)	105% (inactive)	88.6% (inactive)	2.31% (inactive)	86.3%	88.6%	0% (inactive)	-8.2% (inactive)
Cc1cc2ncn(N)c2cc1C	99.5%	84% (inactive)	99.5% (inactive)	101% (inactive)	98.8% (inactive)	0.485% (inactive)	98.3%	98.8%	-7.7% (inactive)	1.83% (inactive)
O=C(CCSc1ccccc1)N1CCN(C(=O)c2ccco2)CC1	99%	99.5% (inactive)	99% (inactive)	93.1% (inactive)	95.1% (inactive)	11% (inactive)	84.1%	95.1%	-0.79% (inactive)	-0.32% (inactive)
CCN(CC)CCNC(=O)CCn1c(=S)[nH]c2cc3c(cc2c1=O)OCO3	79%	89.5% (inactive)	79% (inactive)	89.8% (inactive)	90.1% (inactive)	0.295% (inactive)	89.8%	90.1%	-4.59% (inactive)	-2.3% (inactive)
Cc1cc2c(nn1)CCC/C2=N\O	104%	99% (inactive)	104% (inactive)	123% (inactive)	95.6% (inactive)	3.77% (inactive)	91.8%	95.6%	-4.47% (inactive)	6.72% (inactive)

SMILES	viability [1]	Her2 level [2]	viability [3]	viability [4]	viability [5]	differential viability (reversal) ([6]; H69AR cells + 2 uM doxorubicin)	viability [6, 9]	viability [6, 10]	inhibition [7]	inhibition [8]
CCCCn1c(=O)[nH]c(=O)c2c1nc(-c1ccncc1)n2CCOC	108%	116% (inactive)	108% (inactive)	90.5% (inactive)	94.2% (inactive)	1.93% (inactive)	92.2%	94.2%	1.43% (inactive)	-6.5% (inactive)
Cc1ccc(CCNC(=O)C2CCCN(S(=O)(=O)c3cnc[nH]3)C2)cc1 (stereo not given)	102%	121% (inactive)	102% (inactive)	101% (inactive)	101% (inactive)	6.71% (inactive)	94%	101%	-0.8% (inactive)	-2.17% (inactive)
Cc1ccccc1-n1nnnc1SCC(=O)Nc1ccc(S(=O)(=O)N2CCCC2)cc1	70.5%	100% (inactive)	70.5% (inactive)	94.6% (inactive)	85% (inactive)	-2.96% (inactive)	88%	85%	0.53% (inactive)	2.1% (inactive)
COc1cc(C)c(N)cc1C(C)C	103%	91% (inactive)	103% (inactive)	89.2% (inactive)	94.1% (inactive)	1.33% (inactive)	92.8%	94.1%	-2.93% (inactive)	-0.82% (inactive)
COC(=O)c1ccc(NC(=O)Cn2nnc3ccccc32)cc1	94%	82.5% (inactive)	94% (inactive)	109% (inactive)	108% (inactive)	17.7% (inactive)	90%	108%	0.13% (inactive)	0% (inactive)
COc1ccc(S(=O)(=O)n2ccnc2)c2cccnc12	94.5%	110% (inactive)	94.5% (inactive)	90.7% (inactive)	96.1% (inactive)	-0.965% (inactive)	97.1%	96.1%	-2.13% (inactive)	-4.1% (inactive)
CCCOc1ccc(C2c3c(oc4ccccc4c3=O)C(=O)N2CCCN2CCOCC2)cc1 (stereo not given)	84.5%	77.5% (inactive)	84.5% (inactive)	90.3% (inactive)	71.6% (inactive)	0.68% (inactive)	71%	71.6%	-3.73% (inactive)	-4.26% (inactive)
COC(=O)C(C)Oc1ccc2c3c(c(=O)oc2c1)CCCCC3 (stereo not given)	90%	94.5% (inactive)	90% (inactive)	93.7% (inactive)	103% (inactive)	10.5% (inactive)	92.8%	103%	1.05% (inactive)	5.74% (inactive)
COc1ccccc1Cn1nnc2c(=O)[nH]c(C3CCN(C(=O)c4ccccc4Cl)CC3)nc21	93%	95.5% (inactive)	93% (inactive)	102% (inactive)	82.2% (inactive)	54.1% (inactive)	28.1%	82.2%	-3.64% (inactive)	0.48% (inactive)
CC(C)(C)NC(=O)Cn1nnc(-c2cccs2)n1	94%	84% (inactive)	94% (inactive)	101% (inactive)	92.2% (inactive)	13.1% (inactive)	79.1%	92.2%	-3.87% (inactive)	0% (inactive)
Cc1cccc(N2CCN(C(=O)CCn3c(=S)[nH]c4cc5c(cc4c3=O)OCO5)CC2C)c1 (stereo not given)	86%	85.5% (inactive)	86% (inactive)	38.2% (inactive)	50.8% (inactive)	-5.97% (inactive)	56.8%	50.8%	-1.3% (inactive)	1.27% (inactive)
CCS(=O)(=O)N1CCCC(C(=O)NCc2cccc(OC)c2)C1 (stereo not given)	106%	108% (inactive)	106% (inactive)	98.1% (inactive)	96.6% (inactive)	-4.98% (inactive)	102%	96.6%	-5.2% (inactive)	5.41% (inactive)
Cc1ccc(CN2C(=O)CCC2C(=O)NC2CCCC2)cc1 (stereo not given)	132%	95.5% (inactive)	132% (inactive)	94.3% (inactive)	94.1% (inactive)	-1.04% (inactive)	95.1%	94.1%	-6.13% (inactive)	4.59% (inactive)
Cc1nc(-c2cnn(-c3ccccc3)c2)c2cc(C)oc2n1	74.5%	76% (inactive)	74.5% (inactive)	67.2% (inactive)	90.7% (inactive)	3.27% (inactive)	87.4%	90.7%	-2.11% (inactive)	3.28% (inactive)
COCCOC(=O)C1=C(N)OC2=C(C(=O)CC(C)(C)C2)C1c1cccnc1 (stereo not given)	76%	101% (inactive)	76% (inactive)	101% (inactive)	99% (inactive)	7.16% (inactive)	91.9%	99%	-5.95% (inactive)	-1.31% (inactive)
COC(=O)c1cc(Br)c(=O)n(CCN2CCOCC2)c1	102%	87% (inactive)	102% (inactive)	81.5% (inactive)	96.2% (inactive)	13.5% (inactive)	82.8%	96.2%	-4.27% (inactive)	-0.49% (inactive)
